APP 5'UTR act: APP 5'UTR luciferase reporter activation; SH-SY5Y APP 5'UTR luciferase reporter, luminescence; zero percent = DMSO vehicle wells; actives 1% (n = 190,000); activation, % at 2 µM; AID 1276;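 active = activation above a set limit, based on mean plus 3 SD of controls, cut at about 140% in these data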
STAT1 act: increases IFN-gamma driven STAT1 reporter signal; NIH 3T3 STAT1-luciferase reporter, luminescence; 100% = IFN-gamma alone, no compound; activation (% of control), % at 5.5 µM; actives 2.6% (n = 200,000);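 active = activation above the screen-wide mean activation plus 3 SD, cut at about 130% in these data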;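 also: raw ratio to IFN-gamma control signal so 100% means no change and 0% no light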
Pf gamet viab: P. falciparum stage V gametocyte viability inhibition; inhibition, % at 10.9 µM; actives 0.065% (n = 150,000); P. falciparum stage V gametocytes, ATP luminescence, 24 h;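 active = inhibition above the mean plus 3 SD of compounds within the control limits, set per campaign, cut at about 38% in these data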;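 also: 0% = DMSO wells and 100% = medium only without gametocytes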
FLuc inhib CS: counter-screen for luciferase assay inhibitors: firefly luciferase inhibition; P08659; ATPLite firefly luciferase biochemical luminescence, 10 min; inhibition, % at 10 µM; actives 1.5% (n = 200,000); AID 1006;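 active = inhibition above about 50% when tested at 10 µM, limit read from the data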
Target sequence (P08659 whole entry, looked up): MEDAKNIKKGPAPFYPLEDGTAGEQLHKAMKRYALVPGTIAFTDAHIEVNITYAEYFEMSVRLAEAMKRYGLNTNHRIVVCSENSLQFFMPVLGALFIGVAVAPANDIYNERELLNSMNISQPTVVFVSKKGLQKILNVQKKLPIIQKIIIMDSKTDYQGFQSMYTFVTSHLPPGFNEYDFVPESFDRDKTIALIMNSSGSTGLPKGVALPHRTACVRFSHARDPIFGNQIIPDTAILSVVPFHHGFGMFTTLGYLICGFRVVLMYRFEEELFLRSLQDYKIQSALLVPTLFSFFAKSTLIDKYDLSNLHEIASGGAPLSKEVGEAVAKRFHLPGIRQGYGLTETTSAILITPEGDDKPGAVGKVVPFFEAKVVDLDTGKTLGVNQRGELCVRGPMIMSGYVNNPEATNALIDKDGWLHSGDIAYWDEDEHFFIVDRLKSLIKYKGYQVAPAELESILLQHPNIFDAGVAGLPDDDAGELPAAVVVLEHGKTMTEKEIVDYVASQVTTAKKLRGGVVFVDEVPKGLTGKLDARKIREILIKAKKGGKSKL
NF-kB expr up: raises NF-kB expression in human neuronal cells | fold change at 12.5 µM | AID 1239 | actives 1.6% (n = 190,000) | NF-kB reporter expression; stronger effect = higher value; in the data active = fold change above about 3.3
FLuc stim CS: firefly luciferase counter-screen for stimulation assays | activation factor at 10 µM | ATPlite luciferase biochemical, luminescence, 10 min; 0 = ATP-free wells, 1 = DMSO control | AID 1027 | 200,000 tested, under 10 active;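 active = luciferase activation factor, scaled between plate controls, of at least 2 with compound at 10 µM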
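Material: Luciferase/luciferin reagent mix; Doses: test compounds dosed from 2 mM stocks in 100% DMSO; Schedule: 10 min incubation after luciferase reagent addition, room temperature; Measured by: luminescence from luciferase reaction; Read-out: luminescence gain marking luciferase activators.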
The depositor's hits bear a star; . = not tested or not shown. Hits are enriched below; roughly 3.5% of the tested compounds scored in any of these assays.

SMILES	APP 5'UTR act	STAT1 act	Pf gamet viab	FLuc inhib CS	NF-kB expr up	FLuc stim CS
CC(=O)OCCCNc1cc(Sc2nc3ccccc3s2)c2nonc2c1[N+](=O)[O-]	2	132*	.	-4	1.1	1
CCOc1nc(C)ccc1-c1noc(-c2ccccn2)n1	16	113	.	5	1.4	1
COc1ccc(OC)c(Nc2ncnc3c2cnn3-c2ccccc2)c1	14	107	.	-3	1.7	1
O=C(Cc1ccc(Cl)cc1)NCC(=O)N1CCCCCC1	.	.	-2	.	.	.
CCOCCCN1C(=O)C(O)=C(C(C)=O)C1c1cccs1 (centres undefined)	-4	115	-24	.	2.2	.
Cc1ccc(-c2nc(NCc3ccco3)n(S(C)(=O)=O)n2)cc1	19	144*	13	-2	2.8	1
Cc1cc(/C=C2\C(=O)NN(c3ccccc3)C2=O)c(C)n1-c1ccccc1O	.	.	-13	.	.	.
Cc1ccc(CSc2nnc(SCC(=O)N/N=C/C=C/c3ccccc3[N+](=O)[O-])s2)cc1	-36	98	7	59*	1.2	0.4
S=C(c1ccc(-c2ccc(Cl)cc2Cl)o1)N1CCCC1	.	.	-5	.	.	.
Cc1snc2sc(C(=O)c3ccc(F)cc3)c(N)c12	.	.	9	.	.	.
COc1ccc(/C=N/n2c(N)nc3ccccc32)cc1OC	12	115	-16	60*	0.95	0.4
COCCN1Cc2cccc(C(=O)NCCCN3CCCC3=O)c2C1=O	.	.	4	.	.	.
c1ccc2c(c1)CC/C2=N/Nc1nc2ccccc2[nH]1	180*	137*	13	43	3.4*	0.6
O=C(Nc1ccc(Br)cn1)c1cccc(-c2cc3ccccc3oc2=O)c1	59	144*	.	-3	2.1	1
CCOC(=O)c1c(C)[nH]c(N=Nc2cccc(C)c2)c1C	158*	138*	.	13	3.4*	0.9
Cc1cccc(Sc2c([N+](=O)[O-])ncn2C)c1	3	101	22	52*	1.3	0.5
O=C(Nc1cccc(O)c1)c1ccc(C(F)(F)F)cc1	91	104	-23	57*	3.7*	0.4
O=C(Nc1ccc(F)cc1)/C(Cl)=C/c1ccccc1	188*	150*	-8	48	7.3*	0.5
CCCCOC(=O)Nc1ccc(C)c(Cl)c1	114	143*	3	9	2.9	0.9
COc1ccc(CCNS(=O)(=O)c2cc(C(=O)O)c(Cl)cc2Cl)cc1	14	99	4	-3	1.1	1
O=C1c2ccccc2C(=O)N1CCOc1ccccc1	11	135*	-25	.	.	.
Cc1cc(C)cc(C(=O)O/N=C(\N)c2ccc(Br)cc2)c1	5	102	3	-1	1.1	1
C/C(=N\Nc1ccc([N+](=O)[O-])cc1)c1ccc2c(c1)OCO2	44	136*	3	-2	2.4	1
Cc1cc(C)n(CC(=O)NCc2ccccc2)c(=O)c1C#N	.	.	18	.	.	.
CCn1c(=O)cc(SCC(=O)NCCCN2CCN(c3ccccc3F)CC2)c2ccccc21	-11	94	.	-5	0.58	1.1
SMILES	APP 5'UTR act	STAT1 act	Pf gamet viab	FLuc inhib CS	NF-kB expr up	FLuc stim CS
CCOC(=O)c1sc2nc3c(SCC(=O)O)cc(C(=O)c4cc(F)ccc4O)cn3c(=O)c2c1C	22	114	-5	51*	1	0.5
CC(=O)c1cccc(NC(=O)CCS(=O)(=O)c2cccc3nsnc23)c1	3	95	29	-7	0.82	1.1
CCOC(=O)C1=c2/c(=C/c3ccncc3)c(N)c(C(=O)OC)n2C(=O)C(c2ccncc2)S1 (centres undefined)	14	110	-3	-5	0.52	1
c1ccc(OCc2nc3ccccc3[nH]2)cc1	101	129*	-12	34	2.4	0.7
c1ccc(OCc2nc(-c3ccccc3)no2)cc1	34	142*	.	7	2.8	0.9
O=C(NCCCN1CCCC1)[C@H](CSCc1ccccc1)N1Cc2ccccc2C1=O	.	.	25	.	.	.
Nc1ccc([N+](=O)[O-])cc1C(=O)NNC(=O)c1ccco1	.	.	-25	.	.	.
COc1ccc(C(=O)/C=C\c2ccc(NC(=O)c3cccs3)cc2)cc1	7	103	-15	0	1.4	1
COCCn1c(/C=C/c2ccccc2)nc2ccccc21	109	146*	12	86*	3.9*	0.1
Cc1ccccc1OCC(=O)Nc1cccc(C(=O)O)c1	-68	12	-1	59*	9*	0.4
O=C(N/N=C/C=C\c1ccco1)c1cccs1	24	130*	.	15	2.1	0.9
CC(/C=N/NC(=O)Cn1nccc1C)=C\c1ccc(C(C)C)cc1	11	129*	.	-3	1.1	1
Cc1ccc(Nc2nc3c(c(=O)[nH]2)CCCC3)cc1	12	112	.	-2	2	1
CCCCN(C)C(=O)CCC(=O)NNc1nc2ccccc2c2nc(C)nn12	.	97	3	-6	1.2	1.1
CCCNC(=O)C(Cc1cccc(C#N)c1)NC(=O)c1ccc(C#N)cc1 (centres undefined)	.	.	14	.	.	.
Nc1ccccc1C(=O)NCc1ccc(F)cc1	-4	92	-18	-1	.	1
Cn1c(CNC(=O)c2ccc(F)cc2)nc2ccccc21	12	99	.	-3	1.2	1
COc1cccc(C(=O)Nc2nc(C)cs2)c1	164*	148*	.	42	3.7*	0.6
O=C(CS(=O)CC(=O)N(CC(=O)NC1CCCC1)C1CCCC1)Nc1ccc(F)cc1 (centres undefined)	-8	98	-16	-10	1.1	1.1
Fc1ccc(CSc2ncnc3ccccc23)cc1	-25	115	-21	1	1.1	1
CCCCC1CCC(C(=O)NC2CCS(=O)(=O)C2)CC1 (centres undefined)	3	99	.	-5	1.2	1
Nc1ccccc1NC1CCCCC1	15	108	7	1	1.1	1
COc1cc(SC)ccc1C(=O)Nc1ccc2c(c1)OCCO2	155*	130*	.	83*	4.6*	0.2
CCc1ccc(NC(=O)NCCN2CCCCC2)cc1	.	.	1	.	.	.
COc1cccc2cc(-c3csc(NC(=O)CCC(=O)NCCCN4CCC(C)CC4)n3)c(=O)oc12	.	.	-75	.	.	.
CN(C(=O)C1CCOC1)c1nnc(-c2ccncc2)s1 (centres undefined)	2	100	2	-3	1	1
COc1ccc(-c2nnc(NC(=O)C(C)C)s2)c(OC)c1	17	133*	.	20	1.4	0.8
COc1ccc(CN(C)CC(=O)Nc2ccc(Cl)cc2F)c(OC)c1	.	.	-1	.	.	.
CCOC(=O)c1cccc(C(=O)Nc2nc3ccc(OC)cc3s2)n1	29	113	-4	91*	1.3	0.1
CCC1CCCCN1c1nc2c(C=O)c(C)nn2c2ccccc12 (centres undefined)	-3	103	.	-10	0.86	1.1
